One assay concerns T. gondii tachyzoites. The assay is described as follows: T. gondii tachyzoites growth assay. It counts as cell-based, Toxoplasma gondii. To be noted: read-out: IC50 T. gondii tachyzoites; growth inhibition of tachyzoites.
For assay [1], the target named is T. gondii farnesyl pyrophosphate synthase (TgFPPS) (Toxoplasma gondii, UniProt Q197X6). The class given is biochemical. To be noted: read-out: IC50 TgFPPS.
The target of assay [2] is T. cruzi farnesyl pyrophosphate synthase (TcFPPS) (Trypanosoma cruzi, UniProt Q8WS26). The assay is described as follows: TcFPPS enzymatic activity inhibition assay. It counts as biochemical. To be noted: read-out: IC50 TcFPPS; recombinant enzyme.
The next assay concerns T. cruzi amastigotes. The assay is described as follows: T. cruzi amastigotes assay. It counts as cell-based, Trypanosoma cruzi. The method in brief: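 Vero cells gamma-irradiated (2,000 Rads), seeded at 3.4 × 10^4/well in RPMI + 10% FBS, overnight at 35 °C, 7% CO2. Infected 5 h with 3.4 × 10^5 tdTomato-expressing CL-strain trypomastigotes/well, washed, then serial test compound dilutions in quadruplicate. Controls were uninfected, drug-only and untreated-infected wells, plus benznidazole reference at 3.5 and 1.5 μM. Fluorescence read day 3 post-infection; IC50 by non-linear regression.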

The test system of a further assay is T. cruzi. To be noted: in vivo; cited from earlier work.

The text below walks through data of article PMC3458512 (Organic & biomolecular chemistry, 2012).

Consider `O=P(O)(O)C(F)P(=O)(O)O` [Compound 35, 1-(Fluoromethylene)-1,1-bisphosphonic acid], for which the IC50 was over 10 µM in the assay with T. gondii tachyzoites, over 10 µM in assay [1] and over 1 µM in assay [2].
As to `CC(F)(P(=O)(O)O)P(=O)(O)O` [Compound 36, 1-(Fluoroethylidene)-1,1-bisphosphonic acid], the IC50 with T. gondii tachyzoites was over 10 µM; in assay [1], over 10 µM; in assay [2] it was over 1 µM.
`CCC(F)(P(=O)(O)O)P(=O)(O)O` [Compound 37, 1-(Fluoro-n-propylidene)-1,1-bisphosphophonic acid]: the 50% inhibitory concentration (IC50) was over 10 µM with T. gondii tachyzoites, over 10 µM in assay [1] and over 1 µM in assay [2].
On to `CCCC(F)(P(=O)(O)O)P(=O)(O)O` [Compound 38, 1-(Fluoro-n-butylidene)-1,1-bisphosphonic acid], for which the IC50 with T. gondii tachyzoites is over 10 µM; in assay [1], over 10 µM; in assay [2], over 1 µM.
Turning to `CCCCC(F)(P(=O)(O)O)P(=O)(O)O` [Compound 39, 1-(Fluoro-n-pentylidene)-1,1-bisphosphonic], the IC50 with T. gondii tachyzoites was over 10 µM; in assay [1], 3.42 ± 1.67 µM; in assay [2] it was over 1 µM.
For `CCCCCC(F)(P(=O)(O)O)P(=O)(O)O` [Compound 40, 1-(Fluoro-n-hexylidene)-1,1-bisphosphonic acid], in that order: over 10 µM, 0.16 ± 0.078 µM and over 1 µM.
Taken in the same sequence, the figures for `CCCCCCC(F)(P(=O)(O)O)P(=O)(O)O` [Compound 41, 1-(Fluoro-n-heptylidene)-1,1-bisphosphonic acid] were over 10 µM, 0.241 ± 0.12 µM and over 1 µM.
Taken in the same sequence, the figures for `CCCCCCCC(F)(P(=O)(O)O)P(=O)(O)O` [Compound 42, 1-(Fluoro-n-octylidene)-1,1-bisphosphonic acid] were over 10 µM, 0.616 ± 0.259 µM and over 1 µM.
With `CCCCCCCCC(F)(P(=O)(O)O)P(=O)(O)O` [Compound 43, 1-(Fluoro-n-nonylidene)-1,1-bisphosphonic acid], the IC50 with T. gondii tachyzoites is 2.67 µM; in assay [1], 0.035 ± 0.019 µM; in assay [2] it was over 1 µM. Also, in the assay on T. cruzi amastigotes (at 10 μM), the “growth inhibition of T. cruzi intracellular amastigotes” value is listed as 13% at 10 μM.
Regarding `CCCCCCCCCC(F)(P(=O)(O)O)P(=O)(O)O` [Compound 44, 1-(Fluoro-n-decylidene)-1,1-bisphosphonic acid], the values for the IC50 (in the assay with T. gondii tachyzoites; in assay [1]; in assay [2]) were over 10 µM, 0.06 ± 0.006 µM and over 1 µM, respectively.
Take `O=P(O)(O)C(O)(Cc1cccnc1)P(=O)(O)O` [Risedronate, risedronate]: the “survival of T. cruzi-infected mice” value with T. cruzi is reported as “significantly increase survival”.
As to `O=C(Cn1ccnc1[N+](=O)[O-])NCc1ccccc1` [benznidazole, reference compound], the 50% inhibitory concentration (IC50) in the assay on T. cruzi amastigotes (Trypanosoma cruzi, Vero, 72 h, read-out: IC50 T. cruzi amastigotes) worked out at 2.77 ± 0.488 µM.

Broadly, the IC50 is the point on the concentration scale where inhibition reaches its midpoint.
